Assay results reported in article PMC8970626 (Biochemistry, 2022).
Numbering of substitutions follows the chain as printed. Names may count otherwise. “And” between values parts separate entries of the source, which are not always exact repeats. Equal entries are not always repeated. Each block holds one molecule with its values, some of them ahead of it.

How the values were obtained:
rat CYP24A1 = settings: cited from earlier work
human CYP24A1 (hCYP24A1) = molecular target: T1, human CYP24A1 (hCYP24A1) (Homo sapiens, UniProt Q07973); test: Spectral ligand binding assay with hCYP24A1; settings: for spectral response on titration (type-I, high-spin transition): hCYP24A1 without hAdx
T1 sequence (Q07973 36-514): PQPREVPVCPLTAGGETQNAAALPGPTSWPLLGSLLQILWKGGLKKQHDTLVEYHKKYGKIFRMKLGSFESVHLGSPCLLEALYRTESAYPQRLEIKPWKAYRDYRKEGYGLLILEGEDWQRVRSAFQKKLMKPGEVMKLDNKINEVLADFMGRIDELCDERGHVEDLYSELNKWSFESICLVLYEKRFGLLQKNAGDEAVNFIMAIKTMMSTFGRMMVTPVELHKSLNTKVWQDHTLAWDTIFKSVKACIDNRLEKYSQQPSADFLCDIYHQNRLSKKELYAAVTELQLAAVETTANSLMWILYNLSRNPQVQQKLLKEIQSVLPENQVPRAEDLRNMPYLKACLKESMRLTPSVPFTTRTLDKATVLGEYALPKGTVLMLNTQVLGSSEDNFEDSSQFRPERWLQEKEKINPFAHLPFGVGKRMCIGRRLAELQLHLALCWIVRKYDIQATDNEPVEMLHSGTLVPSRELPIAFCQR

rat CYP24A1 (rCYP24A1) = molecular target: T2, rat CYP24A1 (rCYP24A1) (Rattus norvegicus, UniProt Q09128); test: Spectral ligand binding assay with rCYP24A1; settings: rCYP24A1, no Adx
T2 sequence (Q09128 36-514): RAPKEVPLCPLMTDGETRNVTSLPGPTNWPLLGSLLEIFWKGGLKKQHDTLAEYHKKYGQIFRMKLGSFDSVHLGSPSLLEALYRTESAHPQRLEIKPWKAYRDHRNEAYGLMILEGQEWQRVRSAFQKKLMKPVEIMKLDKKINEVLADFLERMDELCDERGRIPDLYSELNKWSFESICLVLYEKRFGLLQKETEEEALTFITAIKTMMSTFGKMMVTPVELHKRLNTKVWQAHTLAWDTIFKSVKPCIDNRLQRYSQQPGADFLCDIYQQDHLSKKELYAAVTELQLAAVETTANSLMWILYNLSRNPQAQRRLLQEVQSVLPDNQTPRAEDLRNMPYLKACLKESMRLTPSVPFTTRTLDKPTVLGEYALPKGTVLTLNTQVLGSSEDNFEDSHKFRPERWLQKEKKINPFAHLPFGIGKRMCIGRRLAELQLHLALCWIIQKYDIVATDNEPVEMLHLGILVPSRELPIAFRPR
Summary of the method: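 UV-visible difference-spectra titration at ambient temperature with enzyme at 1 μM in 10 mM potassium phosphate. Ligand added from DMSO stock, solvent ≤2%, with 8 min incubation per point before each wavelength scan. Where Adx was present, 10 μM hAdx (WT or L80V) was baselined in the cuvette before enzyme and ligand.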

hCYP24A1 = molecular target: T3, hCYP24A1 (Homo sapiens, UniProt Q07973); test: Reconstituted hCYP24A1 functional assay; format: biochemical; settings: D72N_D76N hAdx double mutant; substrate 5 μM
T3 sequence (Q07973 36-514): T1 sequence (Q07973 36-514)
T3 sequence (P10109 61-184 D132N/D136N partner): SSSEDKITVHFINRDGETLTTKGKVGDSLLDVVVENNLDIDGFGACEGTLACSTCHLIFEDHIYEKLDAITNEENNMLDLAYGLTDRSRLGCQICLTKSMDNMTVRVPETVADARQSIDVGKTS

[1] = molecular target: T4, human cytochrome P450 24A1 (hCYP24A1), cleaved and separated from the hAdx_hCYP24A1 fusion (human, UniProt Q07973 36-514); test: cross-linking
T4 sequence (looked up): T1 sequence (Q07973 36-514)

Molecule: C=C1/C(=C\C=C2/CCC[C@]3(C)[C@@H]([C@H](C)CCCC(C)C)CC[C@@H]23)C[C@@H](O)C[C@@H]1O [1α(OH)D]
substrate quality for rat CYP24A1 (rat CYP24A1): poor substrate
Kd (human CYP24A1 (hCYP24A1); +hAdx (WT, 10-fold, 10 μM)): 700 ± 50 nM
ΔAmax (human CYP24A1 (hCYP24A1); +hAdx (WT, 10-fold, 10 μM)): 0.055 ± 0.004 AU
Kd (human CYP24A1 (hCYP24A1); hCYP24A1 1 μM, no hAdx): 400 ± 100 nM
ΔAmax (human CYP24A1 (hCYP24A1); hCYP24A1 1 μM, no hAdx): 0.04 ± 0.008 AU
spectral response on titration (type-I, high-spin transition) (human CYP24A1 (hCYP24A1)): type-I response, albeit with a more noticeable increase in the high-spin transition

Molecule: C=C1/C(=C\C=C2/CCC[C@]3(C)[C@@H]([C@H](C)CCCC(C)(C)O)CC[C@@H]23)C[C@@H](O)C[C@@H]1O [1α,25(OH)2D]
ΔAmax (rat CYP24A1 (rCYP24A1)): 0.05 ± 0.004 AU
ΔAmax (human CYP24A1 (hCYP24A1); 10-fold excess of D72N_D76N hAdx): 0.02 ± 0.002 AU
ΔAmax (human CYP24A1 (hCYP24A1); 10-fold excess of L80I hAdx): 0.04 ± 0.003 AU
ΔAmax (human CYP24A1 (hCYP24A1); 10-fold excess of L80Q hAdx): 0.02 ± 0.001 AU
ΔAmax (human CYP24A1 (hCYP24A1); 10-fold excess of L80V hAdx): 0.04 ± 0.003 AU
ΔAmax (human CYP24A1 (hCYP24A1); +hAdx (WT, 10-fold, 10 μM)): 0.03 ± 0.004 AU
ΔAmax (human CYP24A1 (hCYP24A1); hCYP24A1 1 μM, no hAdx): 0.03 ± 0.004 AU and 0.03 ± 0.005 AU
spectral response on titration (type-I, high-spin transition) (human CYP24A1 (hCYP24A1)): type-I transition of the Soret band
substrate remaining (hCYP24A1): approximately 60%

Molecule: C=C1CC[C@H](O)C/C1=C/C=C1\CCC[C@]2(C)[C@@H]([C@H](C)CCCC(C)(C)O)CC[C@@H]12 [25(OH)D]
spectral response on titration (type-I, high-spin transition) (human CYP24A1 (hCYP24A1)): no measureable high-spin form is detected
binding affinity relative to other substrates (human CYP24A1 (hCYP24A1); interaction could not be saturated): likely binds with a weaker affinity than the other substrates tested

B1: human adrenodoxin (hAdx), unfused, wild type (natural protein)
chain: T3 sequence (P10109 61-184 D132N/D136N partner) with N72D, N76D
binding result [1]: binds

Continued, values first:

Kd (human CYP24A1 (hCYP24A1); +hAdx (WT, 10-fold, 10 μM)): 4000 ± 40 nM
ΔAmax (human CYP24A1 (hCYP24A1); +hAdx (WT, 10-fold, 10 μM)): 0.04 ± 0.003 AU
spectral response on titration (type-I, high-spin transition) (human CYP24A1 (hCYP24A1)): only a minimal type-I response
Molecule: C=C1/C(=C/C=C2\CCC[C@@]3(C)C2CC[C@@H]3C(C)CCC(O)C(C)(C)O)C[C@@H](O)C[C@@H]1O (stereo partly drawn) [1α,24,25(OH)3D]

binding result [1]: binds
B2: human adrenodoxin mutant L80V (natural protein)
chain: T3 sequence (P10109 61-184 D132N/D136N partner) with N72D, N76D, L80V

binding result [1]: binds
B3: human adrenodoxin mutant L80I (natural protein)
chain: T3 sequence (P10109 61-184 D132N/D136N partner) with N72D, N76D, L80I

binding result [1]: binds
B4: human adrenodoxin mutant L80Q (natural protein)
chain: T3 sequence (P10109 61-184 D132N/D136N partner) with N72D, N76D, L80Q
